Test results from ChEMBL document CHEMBL4020794, “Inhibition of phosphatidylinositol-3-kinase by the furanosesquiterpenoid hibiscone C” (Bioorg Med Chem Lett, 2017).
Calls of active or inactive are those of the source. No cut-off for these calls is given here.

Key:
T-cell [1] = test: Cytotoxicity against C57BL/6 mouse T cells assessed as reduction in cell viability at 100 uM after 24 hrs by trypan blue assay; type: functional, cell-based
Procedure, shortened: (§1)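 Activated T cells in growth (not IL-2 starved) culture, duplicate samples, given DMSO vehicle or compound at the indicated doses. Followed over 24 h. At set time points, cells counted for proliferation and viability scored by trypan blue exclusion.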

Mus musculus [2] = species on record: Mus musculus; test: Inhibition of PI3K in C57BL/6 mouse T cells assessed as decrease in Akt phosphorylation at <10 uM after 1 hr by Western blot analysis; type: cell-based
T-cell [3] = test: Antiproliferative activity against C57BL/6 mouse T cells at […] after 18 hrs by trypan blue assay; type: functional, cell-based; procedure, shortened: as §1
Mus musculus [4] = species on record: Mus musculus; test: Competitive inhibition of PI3K in C57BL/6 mouse T cells assessed as decrease in Akt phosphorylation at 100 uM after 1 to 3 hrs by Western blot analysis; type: cell-based
Procedure, shortened: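 Growing activated T cells, not starved of IL-2, exposed to 100 µM compound or DMSO vehicle for the indicated times. Phospho-Akt detected by Western blot, actin as loading control. Three independent experiments.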

Mus musculus [5] = species on record: Mus musculus; test: Inhibition of PI3K in C57BL/6 mouse IL2 starved T cells assessed as decrease in IL-2 restimulated Akt phosphorylation at 100 uM preincubated for 30 mins followed by recombinant human IL-2 addition measured after 1 to 3 hrs by Western blot analysis
Procedure, shortened: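 Activated T cells deprived of IL-2 overnight, pretreated 30 min with 100 µM compound or DMSO vehicle, then stimulated with 1000 U/mL recombinant human IL-2 for the indicated times. Phospho-Akt detected by Western blot, actin as loading control. Three independent experiments.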

CC(C)[C@@H]1CC(=O)c2coc3c2[C@H]1C[C@@H](C)C3=O
Activity (T-cell [1]): Active | inhibition (Mus musculus [2]): inactive | Activity (T-cell [3]): Active | inhibition (Mus musculus [4]): Active | inhibition (Mus musculus [5]): Active
